# Key:
# [1] = biological target: T1, DLD-1 GLUT1 knock out (for GLUT3) (Homo sapiens, UniProt P11169); assay: [3H]-2DG uptake in DLD-1 GLUT1 knock out cells; assay type: cell-based; conditions: DLD-1 GLUT1 knock out vs wild type
# T1 sequence (P11169 1-496): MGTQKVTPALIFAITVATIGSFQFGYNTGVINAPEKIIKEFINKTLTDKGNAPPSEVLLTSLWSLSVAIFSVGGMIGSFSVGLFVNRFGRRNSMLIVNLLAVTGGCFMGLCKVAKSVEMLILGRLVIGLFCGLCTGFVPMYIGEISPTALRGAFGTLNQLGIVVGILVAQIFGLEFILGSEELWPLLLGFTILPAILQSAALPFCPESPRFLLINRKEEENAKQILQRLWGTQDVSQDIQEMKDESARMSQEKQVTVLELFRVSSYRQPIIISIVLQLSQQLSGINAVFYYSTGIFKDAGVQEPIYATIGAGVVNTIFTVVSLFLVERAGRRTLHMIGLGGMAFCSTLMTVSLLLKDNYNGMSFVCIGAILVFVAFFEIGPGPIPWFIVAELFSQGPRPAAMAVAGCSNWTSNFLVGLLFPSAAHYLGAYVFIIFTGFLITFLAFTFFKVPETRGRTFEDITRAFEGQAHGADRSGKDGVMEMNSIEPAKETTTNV
# How it was run: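 Isogenic DLD-1 lines were run in parallel: wild type (GLUT1) and GLUT1 knockout (GLUT3). Each was treated with test compound, BAY-876 (GLUT1-specific reference) or cytochalasin B (non-specific GLUT inhibitor), then [3H]-2DG uptake was assessed.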
# GLUT1 = biological target: T2, GLUT1 (Homo sapiens, UniProt P11166); assay: rapafucin 3D microarray screen with GLUT1-containing cell lysate; assay type: binding; conditions: hit when SBR greater than 3; GLUT1-containing HEK293T lysate
# T2 sequence (P11166 1-492): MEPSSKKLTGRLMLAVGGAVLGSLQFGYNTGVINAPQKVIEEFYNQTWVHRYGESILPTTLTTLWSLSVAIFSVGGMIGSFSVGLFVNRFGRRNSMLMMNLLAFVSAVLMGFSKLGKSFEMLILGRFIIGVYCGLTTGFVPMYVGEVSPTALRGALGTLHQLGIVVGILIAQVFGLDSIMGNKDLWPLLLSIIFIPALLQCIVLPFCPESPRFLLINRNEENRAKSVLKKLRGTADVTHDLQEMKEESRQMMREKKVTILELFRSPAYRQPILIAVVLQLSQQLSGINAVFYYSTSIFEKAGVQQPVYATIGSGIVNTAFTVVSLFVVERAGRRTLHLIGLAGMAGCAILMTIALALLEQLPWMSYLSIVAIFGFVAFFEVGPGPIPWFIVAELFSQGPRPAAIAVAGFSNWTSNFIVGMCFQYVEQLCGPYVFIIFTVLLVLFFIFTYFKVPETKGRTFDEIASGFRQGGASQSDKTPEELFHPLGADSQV
# How it was run: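 HEK293T cells stably overexpressing GLUT1 gave a detergent-solubilised lysate. This was incubated on rapafucin arrays printed on a diazirine 3D copolymer surface (PEGMA:DMAEMA 8:2; ATRP initiator:propionyl bromide 1:100). Unbound protein was washed off, and bound GLUT1 was detected with anti-GLUT1 antibody plus Cy5 secondary on a microarray scanner. BAY-876 served as positive control.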
# MCF-7 cells = assay: FKBP ligand competition in [3H]-2DG uptake assay in MCF-7 cells; assay type: cell-based, human; conditions: 20 μM with 100nM of RgA
# How it was run: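 MCF-7 cells were exposed to test compound at 100 nM together with 20 μM FK506, 20 μM rapamycin, or their combinations, with each agent also given alone. [3H]-2DG uptake was then measured to test whether excess FKBP-binding ligands antagonise inhibition of glucose uptake.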
Compound,inhibitory activity on [3H]-2DG uptake in GLUT1 knock out cells [1],"signal-to-background ratio (SBR), positive hit on 3D rapafucin microarray (GLUT1)",effect on the inhibitory activity of RgA in the [3H]-2DG uptake assay (MCF-7 cells)
Cc1c(NC(=O)c2cc(C(N)=O)nc3cc(F)ccc23)c(C(F)(F)F)nn1Cc1ccc(C#N)cc1 [BAY-876],lost its inhibitory activity,identified,–
C=CC[C@@H]1/C=C(\C)C[C@H](C)C[C@H](OC)[C@H]2O[C@@](O)(C(=O)C(=O)N3CCCC[C@H]3C(=O)O[C@H](/C(C)=C/[C@@H]3CC[C@@H](O)[C@H](OC)C3)[C@H](C)[C@@H](O)CC1=O)[C@H](C)C[C@@H]2OC [FK506],–,–,negligible effect
C=C1[C@@H](C)[C@H]2[C@H](Cc3ccccc3)NC(=O)[C@]23OC(=O)/C=C/[C@H](O)CCC[C@@H](C)C/C=C/[C@H]3[C@@H]1O [cytochalasin B],maintained its inhibitory activity,–,–
CO[C@H]1C[C@@H]2CC[C@@H](C)[C@@](O)(O2)C(=O)C(=O)N2CCCC[C@H]2C(=O)O[C@H]([C@H](C)C[C@@H]2CC[C@@H](O)[C@H](OC)C2)CC(=O)[C@H](C)/C=C(\C)[C@@H](O)[C@@H](OC)C(=O)[C@H](C)C[C@H](C)/C=C/C=C/C=C/1C [rapamycin],–,–,negligible effect
